Screening results as filed in PubChem.
Only some compounds are listed: those with a hit (about 1.7% of all), similar ones and a draw of the others.
CSC inhib: cancer stem cell inhibition. cancer stem cell-like cells viability, luminescence. inhibition, % at 7.5 µM. 300,000 tested, 1.1% active. AID 2717; in the data active means inhibition above about 75%; inconclusive means no clear call, values can overlap the other calls; tested in HMLE shEcad cells
PglD DTNB: blocks C. jejuni PglD acetyltransferase activity; purified PglD enzyme, DTNB colorimetric CoA detection; inhibition, % at 12.5 µM; 360,000 tested, 0.098% active; in the data active means inhibition above about 16%, passing the limit was not always enough; inconclusive means no clear call, values can overlap the other calls
PfHsp90 yeast 2: inhibits growth of yeast expressing Plasmodium falciparum Hsp90. S. cerevisiae expressing PfHsp90, BacTiter-Glo ATP, 48 h; yeast lacking PDR1 and PDR3 efflux regulators. inhibition, % at 9.4 µM. 310,000 tested, 0.32% active. AID 504621;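 active means every replicate shows inhibition above about 80%, whatever the replicate mean, limit read from the data; inconclusive means mean inhibition reaches the set limit but some replicate falls short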;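 further: 0% = DMSO neutral controls and 100% = 20 µM radicicol positive controls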
SKKanGAS inh: blocks kanamycin growth of S. pyogenes SKKanGAS strain; BacTiter-Glo, 6 h; inhibition, % at 7.5 µM; 300,000 tested, 1.3% active; AID 1662;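 active means mean replicate score, as percent of positive control median, at least 50; inconclusive means mean below 50 but one replicate at or above 50; inactive means mean and every replicate below 50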;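 further: strain carries kanamycin resistance gene driven by streptokinase promoter and grows in 40 µg/ml kanamycin; loss of luminescence reflects streptokinase promoter inhibition or plain growth inhibition; 0% = median of DMSO wells and 100% = positive control at its reference dose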
Rtt109 HAT inh: C. albicans Rtt109 histone acetyltransferase inhibition; 330,000 tested, 0.16% active; purified Rtt109/Vps75, ThioGlo CoA-SH fluorescence, 4 h; inhibition, % at 34.9 µM; AID 540336; Q5AAJ8;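 active means inhibition of at least 50% in every replicate; inconclusive means best replicate reaches 50% inhibition but some replicates fall short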
Target sequence (Q5AAJ8 whole entry, looked up): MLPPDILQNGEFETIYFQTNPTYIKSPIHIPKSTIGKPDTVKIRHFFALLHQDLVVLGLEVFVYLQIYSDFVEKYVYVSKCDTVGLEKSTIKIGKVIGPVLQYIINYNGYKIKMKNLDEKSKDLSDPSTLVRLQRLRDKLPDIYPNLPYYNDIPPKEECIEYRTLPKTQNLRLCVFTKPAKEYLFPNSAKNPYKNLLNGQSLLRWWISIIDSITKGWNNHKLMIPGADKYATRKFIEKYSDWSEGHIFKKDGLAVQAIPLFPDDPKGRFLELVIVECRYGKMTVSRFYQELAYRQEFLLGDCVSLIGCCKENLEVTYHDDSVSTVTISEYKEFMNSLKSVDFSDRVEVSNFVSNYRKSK
FN deposit inh: fibronectin deposition inhibition | AH1F fibroblasts, Alexa488-fibronectin deposition fluorescence, overnight | inhibition, % at 12.6 µM | 350,000 tested, 0.086% active;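 active means mean inhibition across replicates of 30% or more, regardless of how many single replicates reach that level; inconclusive means mean under 30% yet at least half of replicates reach 30%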;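 further: positive control wells lacked labelled fibronectin entirely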
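Assay system: AH1F fibroblasts assembling fluorescent fibronectin matrix; Amount: 10000 AH1F cells per well; Buffer or medium: DMEM, 2% serum; Probe or stimulus: Alexa488-fibronectin, 24 nM final in well; Doses: single compound dose, delivered by pin transfer; Incubation: 1 h adhesion, overnight exposure; Measured by: fluorescence 485/525 nm; Read-out: fibronectin deposition inhibition.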
An asterisk follows results filed as active; ? = inconclusive; / = no result given.

SMILES | CSC inhib | PglD DTNB | PfHsp90 yeast 2 | SKKanGAS inh | Rtt109 HAT inh | FN deposit inh
COCC(=O)N1[C@H](C#N)[C@H](c2ccccc2-c2cccc(F)c2)[C@H]1CO | / | / | / | / | / | -7.7
Cc1ccc(Nc2cc(C)c3ccc(O)cc3n2)cc1C | 86.5* | -0.5 | 8.8 | -5.4 | 10.2 | 17.2
Brc1ccc(-c2ccc(/C=N/Nc3nc4ccccc4[nH]3)o2)cc1 | 51.4 | 1.5 | 20.0 | 89.5* | -17.3 | -10.7
CCn1c(NC(=O)/C=C/c2ccc(F)cc2)nc2ccccc21 | 20.0 | -8.8 | -38.4 | 61.7* | -14.4 | 12.9
COc1cc(OC)c(OC)cc1/C=N/NC(=O)c1ccc2nc[nH]c2c1 | -7.9 | / | -3.1 | 3.0 | -3.1 | 14.2
COCC(=O)N1[C@H](CO)[C@H](c2ccc(-c3cccc(F)c3)cc2)C12CN(C(=O)C1CC1)C2 | / | / | / | / | / | 3.6
COc1ccc(OC)c(NC(=O)C2=C(C)Nc3ncnn3C2c2cccs2)c1 (stereo not drawn) | -0.9 | -5.0 | 10.3 | 3.6 | -14.0 | /
O=[N+]([O-])c1ccc(O)c(C2CCCCC2)c1 | / | 2.1 | 108.0* | / | -2.8 | 2.1
N=C(N)c1ccc(OCCCCCOc2ccc(C(=N)N)cc2)cc1 | -12.8 | 2.0 | -8.1 | 108.0* | 6.9 | -6.6
O=C(Nc1cc(-c2ccccc2)[nH]n1)c1ccc(Cl)cc1 | 60.0 | -5.3 | 4.3 | 75.0* | -4.8 | 12.2
C/C=C/c1ccc([C@@H]2[C@H](CO)N(S(C)(=O)=O)[C@H]2CN(CC)C(C)=O)cc1 | / | 3.4 | / | / | / | /
Oc1c(Cl)cc(Cl)cc1C1=NNC(c2ccc(Cl)cc2)C1 (stereo not drawn) | / | / | 14.1 | / | -6.7 | /
CCS(=O)(=O)N[C@H]1C=C[C@@H](CC(=O)Nc2ccc(-c3ccccc3)cc2)O[C@@H]1CO | / | -2.8 | / | / | / | -7.5
CC(Oc1ccc(F)cc1)C(=O)Nc1nc(-c2ccccn2)cs1 (stereo not drawn) | 36.0 | -5.6 | -15.3 | 106.6* | -3.3 | 10.9
CN1CCN(c2ccccc2NC(=O)c2ccc(-c3ccc(Br)cc3)o2)CC1 | 60.8 | 1.6 | 13.2 | 2.8 | -14.0 | /
OCCOCCn1c(C2CCCN2c2nc(-c3ccc(F)cc3)cs2)nc2cc(C(F)(F)F)ccc21 (stereo not drawn) | -1.3 | -2.4 | 108.3* | 24.1 | 4.4 | -8.2
O=C1C=CC(=O)N1CCCCCCN1C(=O)C=CC1=O | 102.3* | / | / | / | / | 47.6*
COc1ccccc1C(=O)Nc1ccc(C(=O)Nc2ccccc2C(=O)O)cc1 | -3.5 | 6.6 | -7.4 | 49.8* | 1.4 | -1.0
OCCOCCn1c(C2CCCN2c2nc(-c3ccc(F)cc3)cs2)nc2cc(Cl)c(Cl)cc21 (stereo not drawn) | -14.5 | 5.1 | 110.1* | 33.0 | 1.9 | -2.3
CCOc1cc(N2CCOCC2)c(OCC)cc1NC(=O)CN1C(=O)NC(Cc2ccccc2)C1=O (stereo not drawn) | 8.9 | 3.4 | -22.1 | 4.5 | 8.4 | /
Cc1cc(Cl)c2oc(C(=O)N3CCN(c4ccncc4)CC3)c(C)c2c1 | 82.8* | 3.4 | 4.0 | 10.3 | 24.5 | 4.4
COc1ccc2[nH]c3c(c2c1)CCN1C(=O)C(CC(=O)NCCCN(C)C)C[C@H](C(=O)N2CCCCC2)[C@@]31CCc1ccccc1 (stereo partly drawn) | / | 5.7 | -13.6 | / | 6.8 | 37.1*
CS(=O)(=O)N(CC(=O)N/N=C/c1cccc2c1OCCO2)c1ccccc1Br | -9.8 | / | -11.1 | 3.7 | 5.2 | /
CC(=O)Oc1ccc2c(c1)CCC1C2CCC2(C)C(OC(C)=O)CCC12 (stereo not drawn) | / | -2.1 | 16.0 | / | 8.6 | /
O=[N+]([O-])c1ccc(CS(=O)c2ccccc2)cc1 (stereo not drawn) | / | / | 8.5 | / | -2.3 | /
SMILES | CSC inhib | PglD DTNB | PfHsp90 yeast 2 | SKKanGAS inh | Rtt109 HAT inh | FN deposit inh
C[n+]1cc2c3c(ccc2c2ccc4cc5c(cc4c21)OCO5)OCO3 | / | / | / | / | / | 52.2*
COCc1cc(=O)n2[nH]cc(-c3ccccc3)c2n1 | 4.8 | 6.7 | 5.2 | 8.0 | 2.8 | 3.8
Oc1ccccc1C=NNC(=S)NC1CC2C=CC1C2 (stereo not drawn) | / | 0.4 | / | / | / | 12.2
NCC[C@@H]1CC[C@H](NS(=O)(=O)Cc2ccccc2)[C@@H](CO)O1 | / | 1.5 | / | / | / | 5.2
CCN(CC)CCNC(=O)c1[nH]c2ccc(OCc3ccccc3)cc2c1C | 82.7* | / | -7.1 | 11.3 | 4.5 | 5.9
Cc1cccc2c(=O)n3c(cc12)-c1[nH]c2ccccc2c1CC3 | / | / | 17.0 | / | -2.8 | -8.0
CCCOc1ccc(/C=C/c2[nH]c(=O)[nH]c(=O)c2[N+](=O)[O-])cc1OCC | 21.6 | / | 1.5 | -0.7 | 8.2 | 4.2
Cn1nnc(-c2ccc(OCc3ccccc3F)cc2)n1 | 20.3 | -1.6 | 4.4 | 52.6* | -16.9 | 2.5
C[C@H]1CN([C@@H](C)CO)C(=O)Cc2cc(NC(=O)C3CCCCC3)ccc2O[C@@H]1CN(C)Cc1ccncc1 | / | 20.0 | / | / | / | /
O=S(=O)(N[C@@H]1CC[C@@H](CCn2cc(-c3ccccn3)nn2)O[C@@H]1CO)c1cccc(F)c1 | / | -1.7 | / | / | / | 1.9
CCOC(=O)C(C(=O)OCC)c1cc(Br)c2noc3c2c1C(=O)c1ccccc1-3 | 116.9* | / | 18.9 | 91.0* | -3.3 | /
C[C@@H]1CN([C@H](C)CO)C(=O)c2cccc(NC(=O)Nc3ccc(C(F)(F)F)cc3)c2O[C@@H]1CN(C)C | / | 3.9 | / | / | / | /
COc1ccc(CCC(=O)Nc2ccc(-c3noc(-c4ccc(OC)c(OC)c4)n3)cc2)cc1 | -4.3 | 3.0 | 8.1 | 0.4 | 1.5 | /
CN1C/C(=C\c2ccc(N3CCOCC3)cc2)C(=O)/C(=C/c2ccc(N3CCOCC3)cc2)C1 | 15.4 | 3.9 | 11.5 | -8.9 | 4.0 | /
CC(=O)NC(c1cccs1)c1cc(Cl)c2ccccc2c1O (stereo not drawn) | 35.6 | -1.9 | -7.1 | / | -12.6 | -0.7
Cc1cn(-c2cc(C(=O)Nc3ccc(C)c(NC(=O)C(=O)c4c[nH]c5ccccc45)c3)cc(C(F)(F)F)c2)cn1 | 130.7* | -0.5 | -5.1 | 68.2* | 1.3 | 2.9
CCCCNc1nc(Nc2ccc(C)c(Cl)c2)c2cnn(C)c2n1 | 82.2* | 2.2 | -0.3 | -1.1 | ? | -2.2
O=c1c2ccccc2sn1-c1ccc(S(=O)(=O)N2CCCCC2)cc1 | -7.3 | -2.7 | -10.8 | -3.0 | -0.6 | /
O=C(CP(=O)(c1ccccc1)c1ccccc1)N/N=C/c1cc(Br)cc(Br)c1O | / | / | -14.2 | 101.6* | -16.6 | 4.8
CC(=O)N(C1=C(Cl)C(=O)c2ccccc2C1=O)C1CCCCC1 | 56.6 | 7.3 | 109.1* | 52.9* | 2.7 | 79.7*
Cc1c(CCC(=O)O)c(=O)oc2c(C)c(OCc3cc4c(cc3Cl)OCO4)ccc12 | 2.7 | 0.9 | 1.3 | 67.2* | -8.0 | -3.4
COc1cc(Nc2c3c(nc4ccccc24)CCC3)cc(OC)c1OC | 57.8 | -0.8 | -25.7 | 4.9 | -1.1 | 8.6
